Assay results gathered from unrelated publications.
Compare with care: the assays were run in different laboratories.
Target: Tyrosine-protein kinase Lck (LCK, Homo sapiens, UniProt P06239)

| Compound | observed | mode | method | tested at | endpoint | result |
| --- | --- | --- | --- | --- | --- | --- |
| CC#CC(=O)N1CCC[C@H]1c1nc(-c2ccc(C(=O)Nc3ccccn3)cc2)c2c(N)nccn12 | enzyme activity | inhibitor | – | 1 µM | inhibition | 10% |
| CCCCC(=O)Nc1ccc(-c2ccc3ncn(CCC)c(=O)c3c2)cn1 | binding | – | competition with immobilised ligand | 0.5 µM | remaining binding | 100% |
| C=CC(=O)N1CCC[C@@H](n2nc(-c3ccc(Oc4ccccc4)cc3)c3c(N)ncnc32)C1 | enzyme activity | inhibitor | – | 1 µM | inhibition | 99% |
| C#Cc1cc(-c2cc(Nc3nc(N[C@@H](C)c4ccc(F)cn4)ncc3Cl)n[nH]2)ccc1C=O | enzyme activity | inhibitor | – | 0.2 µM | inhibition | 78.9% |
| CNC(=O)c1ccccc1Nc1nc(Nc2ccc(CO)nc2)ncc1Cl | enzyme activity | inhibitor | – | 1 µM | remaining activity | 3.38% |
| C1=C/COCc2cc(ccc2OCCN2CCCC2)Nc2nccc(n2)-c2cccc(c2)COC/1 | binding | – | – | 0.1 µM | remaining binding | 53% |
| C#Cc1cnc(Nc2ccc(CO)nc2)nc1Nc1ccccc1S(C)(=O)=NC#N (stereo not shown) | enzyme activity | inhibitor | – | 1 µM | remaining activity | 12.7% |
| C[C@H]1CC[C@H](n2c3cnccc3c3cnc(Nc4ccc5c(n4)CCN(C(=O)CO)C5)nc32)CC1 | binding | – | competition with immobilised ligand | 1 µM | remaining binding | 49% |
| C#Cc1cnc(Nc2ccc(CO)cc2)nc1Nc1ccccc1C(=O)NC | enzyme activity | inhibitor | – | 1 µM | remaining activity | 2.4% |
| CN1CCN(C(=O)c2ccc(NC(=O)Nc3ccc(N(C)c4ccnc(Nc5ccc(CS(C)(=O)=O)cc5)n4)cc3)cc2)CC1 | binding | – | competition with immobilised ligand | 1 µM | remaining binding | 85% |
